Assay results gathered from unrelated publications.
Each line is one published result; the experiments were not run side by side.
Target: Vascular endothelial growth factor receptor 2 (KDR, Homo sapiens, UniProt P35968)

effect on | action | method | tested at | endpoint | value | SMILES
enzyme activity | inhibitor | – | 10 µM | inhibition | 10% | O=C(CSc1nc2nccnc2c(=O)n1CCc1ccccc1)Nc1nccs1
enzyme activity | inhibitor | – | 10 µM | inhibition | 95.1% | CSc1nc(C)c(-c2ccnc(Nc3ccc(N4CCOCC4)cc3)c2)[nH]1
cell-free assay | – | competition with immobilised ligand | 0.1 µM | remaining binding | 85% | Cn1nc(C(=O)NCc2ccc(C(=O)O)cc2)cc1-c1ccc2[nH]ccc2c1
enzyme activity | inhibitor | – | 0.1 µM | inhibition | 2.7% | CC/C(=N\NC(=O)NCc1cccc(O)c1)c1ccc(O)c(C)c1O
enzyme activity | inhibitor | – | 10 µM | remaining activity | 71.8% | COc1ccc(NC(=O)c2c(Nc3ccccc3)sc(C#N)c2NC(=O)CNc2ccc([N+](=O)[O-])cc2)cc1
cell-free assay | – | competition with immobilised ligand | 1 µM | remaining binding | 94% | CC(=O)Nc1c(C(C)=O)c(=O)n(C)c2nc(-c3ccc(Cl)cc3Cl)c(-c3ccc(Cl)cc3)cc12
enzyme activity | inhibitor | FRET | 1 µM | inhibition | 14% | CN(C)C1CCN(CC#Cc2nn(C3CCCC3)c3nc(NCc4ccccc4)ncc23)C1 (centres unmarked)
enzyme activity | inhibitor | – | 1 µM | inhibition | 16% | COc1cc2ncnc(Nc3ccc(Oc4ccccc4)c(C)c3C)c2cc1OC
enzyme activity | inhibitor | – | 1 µM | remaining activity | 83.7% | COc1ccc(NC(=O)c2c(Nc3ccccc3)sc(C(=O)NN=Cc3ccc(Cl)cc3)c2NC(C)=O)cc1
cell-free assay | – | competition with immobilised ligand | 1 µM | remaining binding | 99% | N#Cc1ccc(Nc2ccc3[nH]c(=O)[nH]c3c2)c(Cl)c1
enzyme activity | inhibitor | – | 0.1 µM | remaining activity | 83.2% | COc1ccc(NC(=O)c2c(Nc3ccccc3)sc(C(=O)NN=Cc3ccc(OC)c(O)c3)c2NC(C)=O)cc1
cell-free assay | – | – | 0.5 µM | remaining signal | 70.9% | O=C1Nc2ccc(Br)cc2/C1=C/c1cc2c([nH]1)CCCC2
cell-free assay | – | competition with immobilised ligand | 1 µM | remaining binding | 100% | Cc1c(NC(=O)c2cc(C(N)=O)nc3cc(F)ccc23)c(C(F)(F)F)nn1Cc1ccc(C(C)(C)C)cc1
enzyme activity | inhibitor | – | 10 nM | remaining activity | 98% | COc1ccc(NC(=O)c2c(Nc3ccccc3)sc(C#N)c2NC(=O)CNc2ccc(Cl)cc2)cc1
enzyme activity | inhibitor | – | 1 µM | activity vs control | 25% | CC(C)c1ccc(NC(=O)c2cccs2)c(-c2nc3ccccc3[nH]c2=O)c1
enzyme activity | inhibitor | – | 1 µM | remaining activity | 51.3% | COc1ccc(NC(=O)c2c(Nc3ccccc3)sc(C#N)c2NC(=O)CNc2ccc(Br)cc2)cc1
cell-free assay | – | – | 0.5 µM | remaining signal | 75.5% | N#CCCc1ccc2c(c1)-c1[nH]c3ccc([N+](=O)[O-])cc3c1CC(=O)N2
